This is an account of results in ChEMBL document CHEMBL1154674, “Synthesis and evaluation of three 18F-labeled aminophenylbenzothiazoles as amyloid imaging agents” (J Med Chem, 2009).

What all share (assay type): ADME, organism-based, Macaca mulatta
The nature of series [1]: Drug level in normal rhesus monkey parietal cortex assessed as standard uptake value at 81.2 MBq, iv after 22.5 mins by microPET. The settings on record: in vivo, 0.375 h.
Series [2] in a line: Drug level in normal rhesus monkey cerebellum assessed as standard uptake value at 81.2 MBq, iv after 0.5 mins by microPET. The settings on record: in vivo. The essentials:
(§1)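 One normal rhesus monkey, each tracer given iv via the vena saphena (81.2, 96.3 or 109.4 MBq), with 1 day between tracer injections. Dynamic brain μPET over 180 min used frames of 5 × 60 s, 5 × 120 s, 9 × 300 s and 12 × 600 s. Images were reconstructed by filtered back projection with a RAMP filter. Regional time-activity curves were expressed as SUV.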

Series [3] can be described thus: Drug level in normal rhesus monkey parietal cortex assessed as standard uptake value at 81.2 MBq, iv after 175 mins by microPET. The settings on record: in vivo.
A short description of series [4]: Drug level in normal rhesus monkey cerebellum assessed as standard uptake value at 81.2 MBq, iv after 14 mins by microPET. The settings on record: in vivo. The essentials: as §1
A short description of series [5]: Drug level in normal rhesus monkey frontal cortex assessed as standard uptake value at 81.2 MBq, iv after 32.5 mins by microPET. The settings on record: in vivo.
The nature of series [6]: Drug level in normal rhesus monkey pons assessed as standard uptake value at 81.2 MBq, iv after 4.5 mins by microPET. The settings on record: in vivo, 0.075 h.
Series [7] is described as follows: Drug level in normal rhesus monkey white matter assessed as standard uptake value at 81.2 MBq, iv after 37.5 mins by microPET. The settings on record: in vivo, 0.625 h.
Series [8] is described as follows: Drug level in normal rhesus monkey frontal cortex assessed as standard uptake value at 81.2 MBq, iv after 12 mins by microPET. The settings on record: in vivo, 0.2 h. The procedure, abridged: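 Single normal rhesus monkey; each tracer given iv via the vena saphena, with 1 day between tracer injections. Dynamic μPET ran 180 min (5×60 s, 5×120 s, 9×300 s, 12×600 s). Images were reconstructed by filtered back projection with a RAMP filter. Regional time-activity curves were expressed as SUV.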

The nature of series [9]: Drug level in normal rhesus monkey pons assessed as standard uptake value at 81.2 MBq, iv after 145 mins by microPET. The settings on record: in vivo.
Series [10] in a line: Drug level in normal rhesus monkey pons assessed as standard uptake value at 96.3 MBq, iv after 155 mins by microPET. The settings on record: in vivo.
Series [11] is described as follows: Drug level in normal rhesus monkey thalamus assessed as standard uptake value at 96.3 MBq, iv after 32.5 mins by microPET. The settings on record: in vivo.
Series [12] is described as follows: Drug level in normal rhesus monkey frontal cortex assessed as standard uptake value at 96.3 MBq, iv after 6 mins by microPET. The settings on record: in vivo, 0.1 h.
Series [13] in a line: Drug level in normal rhesus monkey pons assessed as standard uptake value at 96.3 MBq, iv after 8 mins by microPET. The settings on record: in vivo.
The nature of series [14]: Drug level in normal rhesus monkey frontal cortex assessed as standard uptake value at 96.3 MBq, iv after 175 mins by microPET. The settings on record: in vivo.
A short description of series [15]: Drug level in normal rhesus monkey frontal cortex assessed as standard uptake value at 96.3 MBq, iv after 115 mins by microPET. The settings on record: in vivo.
Series [16] is described as follows: Drug level in normal rhesus monkey thalamus assessed as standard uptake value at 109.4 MBq, iv after 32.5 mins by microPET. The settings on record: in vivo.
Series [17] in a line: Drug level in normal rhesus monkey thalamus assessed as standard uptake value at 109.4 MBq, iv after 9.5 mins by microPET. The settings on record: in vivo.
A short description of series [18]: Drug level in normal rhesus monkey thalamus assessed as standard uptake value at 109.4 MBq, iv after 47.5 mins by microPET. The settings on record: in vivo.
Series [19] in a line: Drug level in normal rhesus monkey parietal cortex assessed as standard uptake value at 109.4 MBq, iv after 4.5 mins by microPET. The settings on record: in vivo, 0.075 h.
Series [20] in a line: Drug level in normal rhesus monkey parietal cortex assessed as standard uptake value at 109.4 MBq, iv after 69 mins by microPET. The settings on record: in vivo, 1.15 h.
Series [21] can be described thus: Drug level in normal rhesus monkey thalamus assessed as standard uptake value at 109.4 MBq, iv after 3.5 mins by microPET. The settings on record: in vivo.
Series [22] is described as follows: Drug level in normal rhesus monkey pons assessed as standard uptake value at 109.4 MBq, iv after 117 mins by microPET. The settings on record: in vivo, 1.95 h.
Series [23] in a line: Drug level in normal rhesus monkey parietal cortex assessed as standard uptake value at 109.4 MBq, iv after 0.375 mins by microPET. The settings on record: in vivo, 22 s.
Series [24] can be described thus: Drug level in normal rhesus monkey pons assessed as standard uptake value at 109.4 MBq, iv after 47.5 mins by microPET. The settings on record: in vivo.
The nature of series [25]: Drug level in normal rhesus monkey pons assessed as standard uptake value at 109.4 MBq, iv after 3.5 mins by microPET. The settings on record: in vivo.
Series [26] in a line: Drug level in normal rhesus monkey frontal cortex assessed as standard uptake value at 109.4 MBq, iv after 9.5 mins by microPET. The settings on record: in vivo.
Series [27] in a line: Drug level in normal rhesus monkey frontal cortex assessed as standard uptake value at 109.4 MBq, iv after 0.875 mins by microPET. The settings on record: in vivo, 52 s.
Series [28] can be described thus: Drug level in normal rhesus monkey frontal cortex assessed as standard uptake value at 109.4 MBq, iv after 15.5 mins by microPET. The settings on record: in vivo.
Series [29] is described as follows: Drug level in normal rhesus monkey parietal cortex assessed as standard uptake value at 109.4 MBq, iv after 27.5 mins by microPET. The settings on record: in vivo.
The nature of series [30]: Drug level in normal rhesus monkey cerebellum assessed as standard uptake value at 109.4 MBq, iv after 93 mins by microPET. The settings on record: in vivo, 1.55 h.
Series [31] in a line: Drug level in normal rhesus monkey pons assessed as standard uptake value at 152.9 MBq, iv after 0.5 mins by microPET. The settings on record: in vivo.
Series [32] is described as follows: Drug level in normal rhesus monkey white matter assessed as standard uptake value at 152.9 MBq, iv after 47.5 mins by microPET. The settings on record: in vivo.
Series [33] in a line: Drug level in normal rhesus monkey cerebellum assessed as standard uptake value at 152.9 MBq, iv after 75 mins by microPET. The settings on record: in vivo, 1.25 h. The essentials: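 Single normal rhesus monkey; tracer given iv via the vena saphena, 1 day apart from the other tracer injections. Dynamic μPET ran 90 min (5×60 s, 5×120 s, 9×300 s, 3×600 s). Images were reconstructed by filtered back projection with a RAMP filter. Regional time-activity curves were expressed as SUV.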

Series [34] in a line: Drug level in normal rhesus monkey pons assessed as standard uptake value at 152.9 MBq, iv after 65 mins by microPET. The settings on record: in vivo.
The nature of series [35]: Drug level in normal rhesus monkey white matter assessed as standard uptake value at 152.9 MBq, iv after 57.5 mins by microPET. The settings on record: in vivo.
Series [36] can be described thus: Drug level in normal rhesus monkey thalamus assessed as standard uptake value at 152.9 MBq, iv after 37.5 mins by microPET. The settings on record: in vivo, 0.625 h.
Series [37] is described as follows: Drug level in normal rhesus monkey white matter assessed as standard uptake value at 152.9 MBq, iv after 85 mins by microPET. The settings on record: in vivo.
A short description of series [38]: Drug level in normal rhesus monkey pons assessed as standard uptake value at 152.9 MBq, iv after 8 mins by microPET. The settings on record: in vivo.

As to `CNc1ccc2nc(-c3ccc([18F])cc3)sc2c1`, the SUV in series [1] is listed as 4.538; in [2], 0.735; in [3], 2.528; in [4], 2.614; in [5], 5.574; in [6], 5.172. Further, the SUV in [7] is recorded as 3.78; in series [8], 5.988; in series [9], 5.067.

On to `CN(C)c1ccc2nc(-c3ccc([18F])cc3)sc2c1`, for which the SUV is 1.87 in [10]; 2.33 in [11]; 1.97 in series [12]; 1.44 in series [13]; 1.49 in [14]; 1.66 in series [15].

Take `Nc1ccc2nc(-c3ccc([18F])cc3)sc2c1`: the SUV in [16] came out at 5.59; in series [17], 5.36; in series [18] it was 5.56; in series [19] it was 5.12; in [20] it was 4.1; in series [21], 4.66. The SUV turned out to be 4.76 in series [22]; 0.34 in [23]; 4.7 in series [24]; 3.33 in series [25]; 5.43 in [26]; 1.73 in series [27]. The results for the SUV in series [28], in [29] and in series [30] were 5.08, 4.84 and 2.52, respectively.

With `[11CH3]Nc1ccc(-c2nc3ccc(O)cc3s2)cc1` [PITTSBURGH COMPOUND B], the SUV in [31] amounted to 0.041; in series [32] it was 0.943; in series [33] it was 0.665; in [34] it was 0.852; in [35] it was 0.957; in series [36], 1.364. In addition, the SUV in [37] stood at 0.878; in [38], 2.153.
